Assay [1] concerns the target Leucine--tRNA ligase, cytoplasmic (Homo sapiens) (UniProt Q9P2J5). As to the kind of experiment: Inhibition of LRS-mediated mTORC1 activation in HEK293 cells assessed as decrease in leucine-induced S6K phosphorylation at T389 at 200 uM treated prior to leucine induction measured after 10 mins by Western blot method. The format is cell-based. In a few lines:
(§1)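 HEK293 cells were pretreated at one fixed level: test agents at 200 μM, rapamycin at 100 nM or leucinol at 800 μM. mTORC1 was then activated by adding leucine for 10 min. Lysates were Western blotted for phospho-S6K, total S6K, LRS, mTOR and phospho-mTOR.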
Background: A western blot detects proteins with antibodies after separation by electrophoresis.

In assay [2] the test system is HEK293. As to the kind of experiment: Effect on S6K expression in HEK293 cells at 200 uM treated prior to leucine addition measured after 10 mins by Western blot method. The settings on record: Homo sapiens. In kind it is functional, cell-based. In a few lines:
as §1

Assay [3] deals with HEK293. Nature of the assay: Effect on LRS expression in HEK293 cells at 200 uM treated prior to leucine addition measured after 10 mins by Western blot method. In kind it is functional, cell-based. The note with it: Homo sapiens. The method in brief: as §1
The test system of assay [4] is HEK293. Nature of the assay: Effect on mTOR expression in HEK293 cells at 200 uM treated prior to leucine addition measured after 10 mins by Western blot method. The format is functional, cell-based. The note with it: Homo sapiens. The method in brief:
as §1

Assay [5] addresses Serine/threonine-protein kinase mTOR (Homo sapiens) (UniProt P42345). As to the kind of experiment: Inhibition of mTOR phosphorylation in HEK293 cells at 200 uM treated prior to leucine addition measured after 10 mins by Western blot method. In kind it is cell-based. The method in brief:
as §1

Assay [6] addresses Leucine--tRNA ligase, cytoplasmic (Homo sapiens) (UniProt Q9P2J5). As to the kind of experiment: Inhibition of LRS-mediated mTORC1 activation in HEK293 cells assessed as decrease in leucine-induced S6K phosphorylation at T389 at 100 uM treated prior to leucine induction measured after 10 mins by Western blot method. In kind it is cell-based. In a few lines: (§2)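 Dose-dependent series in HEK293 cells. Compounds were given as pretreatment at several concentrations, then leucine was added for 10 min to activate mTORC1. Western blots were probed for phospho-S6K, S6K, LRS, mTOR and phospho-mTOR.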

In assay [7] the test system is HEK293. Nature of the assay: Effect on S6K expression in HEK293 cells at 20 to 200 uM treated prior to leucine addition measured after 10 mins by Western blot method. The format is functional, cell-based. The note with it: Homo sapiens. The method in brief: as §2
The test system of assay [8] is HEK293. Nature of the assay: Effect on LRS expression in HEK293 cells at 20 to 200 uM treated prior to leucine addition measured after 10 mins by Western blot method. The format is functional, cell-based. The settings on record: Homo sapiens. In a few lines:
as §2

The test system of assay [9] is HEK293. As to the kind of experiment: Effect on mTOR expression in HEK293 cells at 20 to 200 uM treated prior to leucine addition measured after 10 mins by Western blot method. The format is functional, cell-based. The note with it: Homo sapiens. In a few lines:
as §2

Assay [10] has as its target Serine/threonine-protein kinase mTOR (Homo sapiens) (UniProt P42345). As to the kind of experiment: Inhibition of mTOR phosphorylation in HEK293 cells at 20 to 200 uM treated prior to leucine addition measured after 10 mins by Western blot method. In kind it is cell-based. The method in brief: as §2
The next assay has as its system A549. As to the kind of experiment: Cytotoxicity against human A549 cells assessed as growth inhibition after 72 hrs by SRB assay. The format is functional, cell-based. The settings on record: A549, 72 h. In a few lines: (§3)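 Growth-inhibition IC50 values in a panel of cancer lines: A549 (lung), HCT116 (colon), K562 (leukemia), MDA-MB-231 (breast), SK-Hep-1 (liver) and SNU638 (stomach), plus MRC5 (described as normal lung epithelial cells). Etoposide was run in parallel as the positive control.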

A further assay concerns HCT-116. Nature of the assay: Cytotoxicity against human HCT116 cells assessed as growth inhibition after 72 hrs by SRB assay. In kind it is functional, cell-based. The settings on record: HCT-116, 72 h. In a few lines:
as §3
For orientation: The SRB assay estimates cell density from bound dye.

A further assay concerns K562. As to the kind of experiment: Cytotoxicity against human K562 cells assessed as growth inhibition after 72 hrs by SRB assay. In kind it is functional, cell-based. The settings on record: K562, 72 h. In a few lines: as §3
For a further assay, the system named is MDA-MB-231. As to the kind of experiment: Cytotoxicity against human MDA-MB-231 cells assessed as growth inhibition after 72 hrs by SRB assay. The format is functional, cell-based. The note with it: MDA-MB-231, 72 h. The method in brief:
as §3

For a further assay, the system named is SK-HEP1. Nature of the assay: Cytotoxicity against human SKHEP1 cells assessed as growth inhibition after 72 hrs by SRB assay. In kind it is functional, cell-based. The settings on record: SK-HEP1, 72 h. In a few lines: as §3
Another assay concerns SNU-638. Nature of the assay: Cytotoxicity against human SNU638 cells assessed as growth inhibition after 72 hrs by SRB assay. In kind it is functional, cell-based. The settings on record: SNU-638, 72 h. The method in brief: as §3
A further assay concerns MRC5. Nature of the assay: Cytotoxicity against human MRC5 cells assessed as growth inhibition after 72 hrs by SRB assay. In kind it is cell-based. The note with it: MRC5, 72 h. The method in brief:
as §3

Assay [11] addresses Leucine--tRNA ligase, cytoplasmic (Homo sapiens) (UniProt Q9P2J5). Nature of the assay: Inhibition of LRS-mediated mTORC1 activation in HEK293 cells assessed as decrease in leucine-induced S6K phosphorylation at T389 at 100 nM treated prior to leucine induction measured after 10 mins by Western blot method. The format is cell-based. The method in brief:
as §1

For assay [12] the target is unchanged. As to the kind of experiment: Inhibition of LRS-mediated mTORC1 activation in HEK293 cells assessed as decrease in leucine-induced S6K phosphorylation at T389 at 800 uM treated prior to leucine induction measured after 10 mins by Western blot method. In kind it is cell-based. The method in brief:
as §1

Assay [13] has the same target. As to the kind of experiment: Inhibition of LRS-mediated mTORC1 activation in HEK293 cells assessed as decrease in leucine-induced S6K phosphorylation at T389 treated prior to leucine induction measured after 10 mins by Western blot method. The format is cell-based. In a few lines:
as §2

Assay [14] shares this target. As to the kind of experiment: Inhibition of LRS aminooleucylation in HEK293 cells assessed as residual activity. The format is cell-based.

Activity calls are given as the source filed them. The rule behind the calls is not given here.

Leucine--tRNA ligase, cytoplasmic (Homo sapiens), sequence (Q9P2J5 whole entry, looked up): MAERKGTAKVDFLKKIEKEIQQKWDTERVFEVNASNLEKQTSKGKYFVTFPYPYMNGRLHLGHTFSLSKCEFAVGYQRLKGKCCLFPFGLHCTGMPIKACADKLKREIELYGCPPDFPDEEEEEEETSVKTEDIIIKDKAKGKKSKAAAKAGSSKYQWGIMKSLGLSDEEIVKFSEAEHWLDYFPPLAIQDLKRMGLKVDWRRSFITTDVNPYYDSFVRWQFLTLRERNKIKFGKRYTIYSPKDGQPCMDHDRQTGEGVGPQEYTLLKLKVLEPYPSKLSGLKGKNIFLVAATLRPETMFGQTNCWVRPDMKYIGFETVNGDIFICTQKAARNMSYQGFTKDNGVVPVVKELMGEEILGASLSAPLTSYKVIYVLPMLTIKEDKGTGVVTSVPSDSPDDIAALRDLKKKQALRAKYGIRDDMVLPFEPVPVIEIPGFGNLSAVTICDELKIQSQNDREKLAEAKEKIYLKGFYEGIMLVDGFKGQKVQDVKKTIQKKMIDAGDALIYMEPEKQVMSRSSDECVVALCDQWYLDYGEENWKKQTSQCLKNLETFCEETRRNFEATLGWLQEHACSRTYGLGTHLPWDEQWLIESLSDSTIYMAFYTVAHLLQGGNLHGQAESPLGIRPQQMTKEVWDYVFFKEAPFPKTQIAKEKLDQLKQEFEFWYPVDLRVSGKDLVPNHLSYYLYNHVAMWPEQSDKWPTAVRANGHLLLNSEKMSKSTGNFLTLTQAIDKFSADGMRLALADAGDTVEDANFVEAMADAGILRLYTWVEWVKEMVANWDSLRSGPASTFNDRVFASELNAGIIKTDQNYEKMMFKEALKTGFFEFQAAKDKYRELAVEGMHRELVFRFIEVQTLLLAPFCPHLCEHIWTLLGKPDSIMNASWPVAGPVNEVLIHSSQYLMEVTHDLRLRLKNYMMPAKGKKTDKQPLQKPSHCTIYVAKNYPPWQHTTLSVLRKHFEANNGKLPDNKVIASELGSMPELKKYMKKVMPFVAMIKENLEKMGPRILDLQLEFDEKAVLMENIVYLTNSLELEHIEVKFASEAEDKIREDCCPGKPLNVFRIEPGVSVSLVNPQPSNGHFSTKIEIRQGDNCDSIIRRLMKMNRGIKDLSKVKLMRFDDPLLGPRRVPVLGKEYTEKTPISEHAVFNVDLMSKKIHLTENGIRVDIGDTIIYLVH

On to `COc1cc2ncnc(Nc3ccc(F)c(Cl)c3)c2cc1OCCOS(=O)(=O)NC(=O)[C@@H](N)CC(C)C`, for which the inhibition result in assay [1] and in assay [5] was “inactive” throughout. Besides, the result with HEK293 [2], in the assay with HEK293 [3] and in the assay on HEK293 [4] was inactive.
Consider `COc1cc2ncnc(Nc3ccc(F)c(Cl)c3)c2cc1OCCOC(=O)[C@@H](N)CC(C)C`, for which the inhibition result in assay [1] and in assay [6] was “Active” throughout. The result in the assay with HEK293 [7], with HEK293 [8] and with HEK293 [9] was inactive. The inhibition result in assay [10] was “inactive”. For the same molecule, the concentration for half-maximal inhibition (IC50) stood at 3.59 µM in the assay on A549; 3.97 µM in the assay with HCT-116; 4.01 µM with K562; 3.65 µM in the assay with MDA-MB-231; 1.94 µM in the assay on SK-HEP1; 3.86 µM with SNU-638. In addition, in the assay with MRC5, the IC50 was found to be 1.87 µM.
As to `CO[C@H]1C[C@@H]2CC[C@@H](C)[C@@](O)(O2)C(=O)C(=O)N2CCCC[C@H]2C(=O)O[C@H]([C@H](C)C[C@@H]2CC[C@@H](O)[C@H](OC)C2)CC(=O)[C@H](C)/C=C(\C)[C@@H](O)[C@@H](OC)C(=O)[C@H](C)C[C@H](C)/C=C/C=C/C=C/1C`, in assay [11], the inhibition result is “Active”.
Turning to `CC(C)C[C@H](N)CO`, the inhibition result in assay [12] is “Active”.
Take `COc1cc2ncnc(Nc3ccc(F)c(Cl)c3)c2cc1OCCNC(=O)[C@@H](O)CC(C)C`: in assay [1], the inhibition result was “Active”. For the same molecule, the outcome with HEK293 [2], in the assay on HEK293 [3] and in the assay on HEK293 [4] was inactive. In addition, the inhibition result in [5] was “inactive”.
As to `COc1cc2ncnc(Nc3ccc(F)c(Cl)c3)c2cc1OS(=O)(=O)NC(=O)[C@@H](O)CC(C)C`, in assay [1], the inhibition result is “Active”. Further, the inhibition entry in [13] is “Dose-dependent effect”. Besides, the result in the assay with HEK293 [7], in the assay on HEK293 [8] and in the assay on HEK293 [9] was inactive. Further, in [10], the inhibition entry was “inactive”. Besides, in assay [14], the Activity is more than 70%. The IC50 in the assay on A549 is 4.38 µM; with HCT-116, 4.04 µM; with K562, 4.1 µM; in the assay with MDA-MB-231 it was 6.23 µM; with SK-HEP1, 3.3 µM; in the assay with SNU-638, 4.94 µM. The 50% inhibitory concentration (IC50) in the assay on MRC5 is 18.8 µM.
In the case of `COc1cc2ncnc(Nc3ccc(F)c(Cl)c3)c2cc1OCCOS(=O)(=O)NC(=O)[C@@H](O)CC(C)C`, the inhibition entry in assay [1] and in assay [5] was “inactive” in each case. Moreover, the outcome with HEK293 [2], with HEK293 [3] and with HEK293 [4] was inactive.
For `COc1cc2ncnc(Nc3ccc(F)c(Cl)c3)c2cc1OS(=O)(=O)NC(=O)[C@@H](N)CC(C)C`, the inhibition entry in [1] was “Active”. Besides, the outcome in the assay with HEK293 [2], in the assay on HEK293 [3] and with HEK293 [4] was inactive. Besides, the inhibition result in [5] is “inactive”.
In the case of `COc1cc2ncnc(Nc3ccc(F)c(Cl)c3)c2cc1OCCOC(=O)[C@@H](O)CC(C)C`, in assay [13], the inhibition entry is “Dose-dependent effect”. In addition, the result in the assay on HEK293 [7], in the assay with HEK293 [8] and in the assay with HEK293 [9] was inactive. Moreover, in [10], the inhibition result is “inactive”. Also, in assay [14], the Activity is more than 70%. Moreover, the IC50 turned out to be 3.16 µM in the assay on A549; 3.12 µM in the assay on HCT-116; 3.89 µM in the assay with K562; 2.05 µM with MDA-MB-231; 1.39 µM in the assay on SK-HEP1; 3.41 µM in the assay on SNU-638. Besides, the IC50 in the assay on MRC5 was found to be 1.12 µM.
Take `COc1cc2ncnc(Nc3ccc(F)c(Cl)c3)c2cc1OC(=O)[C@@H](N)CC(C)C`: the inhibition result in [1] and in assay [5] was “inactive” throughout. For the same molecule, the outcome in the assay on HEK293 [2], with HEK293 [3] and in the assay on HEK293 [4] was inactive.
Consider `COc1cc2ncnc(Nc3ccc(F)c(Cl)c3)c2cc1OC(=O)[C@@H](O)CC(C)C`, for which the inhibition result in assay [1] and in assay [5] was “inactive” in each case. In addition, the result in the assay with HEK293 [2], with HEK293 [3] and with HEK293 [4] was inactive.
As for `COc1cc2ncnc(Nc3ccc(F)c(Cl)c3)c2cc1OCCNC(=O)[C@@H](N)CC(C)C`, the inhibition result in assay [1] is “Active”. Moreover, the inhibition result in [6] and in [10] was “inactive” in each case. Moreover, the result with HEK293 [7], in the assay on HEK293 [8] and in the assay with HEK293 [9] was inactive. Further, the Activity in assay [14] is more than 70%. Also, the IC50 is 2.79 µM in the assay with A549; 4.24 µM in the assay on HCT-116; 3.83 µM in the assay with K562; 4.59 µM in the assay with MDA-MB-231; 2.21 µM in the assay with SK-HEP1; 2.97 µM in the assay with SNU-638. Further, the IC50 in the assay with MRC5 is more than 20 µM.

For orientation: IC50 means the concentration that gives 50% inhibition.

The values are drawn from ChEMBL document CHEMBL4229473, “Discovery of novel leucyladenylate sulfamate surrogates as leucyl-tRNA synthetase (LRS)-targeted mammalian target of rapamycin complex 1 (mTORC1) inhibitors” (Bioorg Med Chem, 2018).
